Rin1-Abl PPI inh = human Rin1-Abl interaction inhibition | P00519+Q13671 | TR-FRET Rin1/Abl binding, biochemical | inhibition, % at 7.35 µM | hit rate 0.4% among 360,000; in the data active = inhibition above about 5%, passing the limit was not always enough
Arrestin-AP2 inh = inhibitors of human beta-arrestin and AP2 interaction; AID 504490; FITC-arrestin peptide / GST-AP2 beads, flow cytometry; AP2 beta2 appendage carries R879A mutation; inhibition, % at 10 µM; hit rate 0.31% among 340,000;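 active = inhibition above a set limit, near 3 SD of compounds lacking own fluorescence, cut at about 54% in these data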;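 note: plate controls were DMSO wells for no effect and 5 µM unlabelled arrestin peptide for full effect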
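Measured by: flow cytometry, FL1 (488/535 nm); Material: AP2 appendage R879A on GSH beads; Evaluation: percent response; Timing: pre-incubation 12 min, peptide binding 1 h, room temperature; Also added: 50 nM FITC-arrestin peptide; Medium: PBS with 0.05% Tween 20 and 0.1% BSA.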
SKN-1 inh = inhibitors of C. elegans SKN-1; C. elegans VP596 Pgst-4::GFP/RFP ratio, acrylamide-induced, 24 h; inhibition, % at 21.8 µM; hit rate 0.49% among 360,000; AID 624304;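 active = interference check ratio from 0.5 to 1.5 plus GFP to RFP signal ratio inhibition reaching or exceeding a fixed threshold, cut at about 30% in these data, passing the limit was not always enough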
Tb MetRS inh = blocks T. brucei methionyl-tRNA synthetase activity; purified T. brucei MetRS, ATP depletion, Kinase-Glo luminescence; inhibition, % at 11.9 µM; hit rate 0.4% among 360,000;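 active = inhibition above a per-plate cutoff of the control wells' mean inhibition plus 3 SD, cut at about 5.5% in these data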;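 note: 0% = DMSO wells median and 100% = median of wells with control inhibitor compound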
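Assay system: T. brucei methionyl-tRNA synthetase, purified | Medium: HEPES buffer with MgCl2, KCl, DTT, spermine, BSA, pyrophosphatase | Compound: 11.9 µM single point | Incubation: 15 min enzyme-compound preincubation, 2 h reaction, 10 min detection, 25 °C | Measured by: Kinase-Glo luciferase luminescence reporting remaining unconsumed ATP | Measure: % inhibition normalized to control-well medians | Replication: Singlicate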
MT1-MMP act inh = inhibitors of human MT1-MMP activation | P50281 | HT1080 RFP-PRO-GFP cells, GFP/RFP ratio fluorescence, overnight; percent of plate control window, DMSO zero | GFP/RFP ratio change, % at 20 µM | hit rate 0.061% among 360,000;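 active = GFP/RFP ratio change of at least 30% with cell ATP level not reduced by more than half and red fluorescence within 50% of control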
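Read-out: GFP/RFP fluorescence ratio; Test system: RFP-PRO-GFP reporter HT1080 cells; Compound dosing: single-point 20 µM compound, 1% DMSO; Times: overnight compound exposure at 37 °C.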
Tb MetRS conf = Trypanosoma brucei MetRS inhibition confirmed. AID 624412. shares compounds with Tb MetRS inh. inhibition, % at 11.9 µM. T. brucei MetRS enzyme, luminescence (ATP depletion). hit rate 93% among 1,400; in the data active = inhibition above about 7%
Jurkat tox = Jurkat T cell cytotoxicity for MetRS hits | shares compounds with Tb MetRS inh | Jurkat cells viability, ATP luminescence | inhibition, % at 8.3 µM | hit rate 12% among 1,400 | AID 624413; in the data active = inhibition above about 15%;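 note: 0% = vehicle and 100% = reference inhibitor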
TbMetRS FP orth = inhibits T. brucei methionyl tRNA synthetase in orthogonal FP test | AID 651607 | shares compounds with Tb MetRS inh | hit rate 44% among 1,400 | inhibition, % at 11.9 µM | purified T. brucei MetRS, fluorescence polarization; in the data active = inhibition above about 17%;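 note: 0% = vehicle wells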
MT1-MMP conf = MT1-MMP (human) activation inhibition, single-concentration validation; inhibition, % at 20 µM; shares compounds with MT1-MMP act inh; hit rate 10% among 200; HT1080 RFP-PRO-GFP cells, GFP and RFP fluorescence ratio, overnight;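 active = inhibition of at least 50% in the primary cell screen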
Numbers without * were called inactive; . = no result shown. Compounds with a hit are over-represented: about 1.6% of the library has one in this group of screens.

SMILES	Rin1-Abl PPI inh	Arrestin-AP2 inh	SKN-1 inh	Tb MetRS inh	MT1-MMP act inh	MT1-MMP conf	others
COc1ccc2nc(NCc3ccccc3)[nH]c2c1	-3	36	7	1	11	.
Brc1cccc(CNCc2ccncc2)c1	0	20	17	0	-1	.
O=C(NCc1nc2ccccc2[nH]1)C1=C[C@@H](c2csc3ccccc23)C[C@@H](OCc2ccc(CO)cc2)O1	-1	-6	23	41*	1	.	Tb MetRS conf=82*;Jurkat tox=-1;TbMetRS FP orth=50*
COCCCNC(=O)C[C@H]1C[C@H](C(=O)N2CCCCC2)[C@@]2(CCc3ccccc3)c3[nH]c4cc(CCC(=O)N(C)C)ccc4c3CCN2C1=O	1	16	-5	-1	-2	.
Cc1cc2ccccc2n1CCNC(=O)C(C)Oc1ccccc1 (stereo not given)	2	21	36	-1	38*	5
Nc1ccc(N2CCCCC2)cc1N1CCCCC1	-3	21	-19	-1	47*	0
O=C(CCC(=O)c1ccc(Br)cc1)Nc1cccnc1	-2	-1	5	0	0	.
CC(C)(C)n1nnnc1C(c1ccccc1)N1CCN(c2ccc(C(F)(F)F)cn2)CC1 (stereo not given)	.	.	14	-1	-7	.
CN1C(=O)/C(=C\c2cc(N=Nc3ccccc3)ccc2O)SC1=S	1	23	4	-2	32*	83*
Oc1ccc(N=Nc2c(O)ccc3ccccc23)cc1	-2	8	32	0	73*	41
CC1Cc2nc(SCC(=O)c3ccccc3)n(Cc3ccccc3)c(=O)c2S1 (stereo not given)	-2	5	10	-1	0	.
CCCC(=O)NCc1ccc2c(c1)cc(C)n2C	-24	6	54	-1	25	.
Cc1noc(C)c1C(=O)OC(C)C(=O)c1c[nH]c2ccccc12 (stereo not given)	-5	.	-2	0	7	.
O=C(C1=C[C@@H](c2csc3ccccc23)C[C@@H](OCCCCO)O1)N1CCN(Cc2ccc3c(c2)OCO3)CC1	2	23	6	12*	-5	.	Tb MetRS conf=48*;Jurkat tox=1;TbMetRS FP orth=27*
COc1cc(/C=C2\SC(=O)N(c3ccccc3Cl)C2=O)cc([N+](=O)[O-])c1O	3	39	2	-1	31*	27
COc1ccc(OCC(=O)NNc2c3ccccc3nc3ccccc23)cc1	-7	24	-21	0	35*	32
Cc1ccccc1N=C/C=C1\N(C)c2ccccc2C1(C)C	-3	0	16	-2	56*	8
[N-]=[N+]=NC(c1ccccc1)C(NC(=O)c1cc(C(F)(F)F)cc(C(F)(F)F)c1)c1ccccc1 (stereo not given)	.	.	-7	-1	-21	.
O=C(CNc1cc(S(=O)(=O)N2CCOCC2)ccc1NCC1CCCO1)Nc1ccccc1F (stereo not given)	1	26	14	11*	0	.	Tb MetRS conf=4;Jurkat tox=-1;TbMetRS FP orth=-5
COc1ccc(-c2nc(-c3ccc(Br)o3)no2)cc1OC	-3	-2	8	-1	-4	.
O=C(NNc1c2ccccc2nc2ccccc12)c1ccccc1O	-1	10	9	1	32*	39
CN1/C(=C\C(=S)NC(=O)c2ccc([N+](=O)[O-])cc2)C(C)(C)c2ccccc21	3	6	22	-2	42*	11
COc1cccc(S(=O)(=O)N(C)C[C@H]2OCc3cnnn3CCCC(=O)N([C@H](C)CO)C[C@@H]2C)c1	-3	.	-2	0	-3	.
COc1ccc(CN(C(=O)c2ccc(-c3ccccc3)[nH]2)C(C(=O)NC(C)(C)C)c2ccncc2)cc1 (stereo not given)	4	9	12	76*	-48	.	Tb MetRS conf=33*;Jurkat tox=8;TbMetRS FP orth=16
COC1=CC(=O)OC(c2cccc([N+](=O)[O-])c2)C1 (stereo not given)	.	.	9	0	4	.
SMILES	Rin1-Abl PPI inh	Arrestin-AP2 inh	SKN-1 inh	Tb MetRS inh	MT1-MMP act inh	MT1-MMP conf	others
Cc1ccc(C(O)c2ncc(-c3ccc(F)cc3)[nH]2)cc1F (stereo not given)	1	.	1	0	2	.
CSCCC(NC(=O)COc1ccccc1)C(=O)NCC(C)(C)N1CCOCC1 (stereo not given)	1	.	14	0	9	.
CCOc1ccc(CCNC(=O)c2oc3c(c2C)-c2[nH]ncc2CC3)cc1OCC	-3	2	3	0	7	.
O=C(Nc1ccc(C(=O)O)cc1)/C(=C\c1ccc2c(c1)OCO2)NC(=O)c1ccccc1Cl	-3	.	-3	0	-1	.
CC(=O)C1=C(O)CC(C)(C)CC1=NCc1nc2ccccc2[nH]1	4	-13	10	3	1	.
C[C@H](O)[C@@H]1CN2CCc3c([nH]c4ccccc34)[C@@H]2C[C@@H]1N(C)C(=O)Nc1cc(Cl)cc(Cl)c1	-4	.	17	29*	-15	.	Tb MetRS conf=58*;Jurkat tox=9;TbMetRS FP orth=37*
Cc1ccc(NC(=O)c2ccc(-n3cncn3)c([N+](=O)[O-])c2)cc1F	-3	11	-5	13*	4	.	Tb MetRS conf=56*;Jurkat tox=1;TbMetRS FP orth=25*
Cc1c(C(=O)NC(Cc2ccccc2)c2nc3ccccc3[nH]2)cccc1[N+](=O)[O-] (stereo not given)	0	.	1	0	-12	.
CCOc1ccc(C(C)=O)cc1CN1c2ccc(S(N)(=O)=O)cc2CC1C (stereo not given)	6	-3	10	0	-3	.
O=C(Nc1ccc(N2CCOCC2)cc1)C1(S(=O)(=O)c2ccccc2)CC1	-5	27	-4	-2	-11	.
c1ccc(-n2ncc3c(NC4CCCCCC4)ncnc32)cc1	1	-9	5	0	-5	.
Cc1noc(C)c1S(=O)(=O)N(C)C[C@H]1Oc2c(NC(=O)Nc3ccccc3)cccc2C(=O)N([C@H](C)CO)C[C@@H]1C	-1	5	21	17*	-2	.	Tb MetRS conf=57*;Jurkat tox=3;TbMetRS FP orth=25*
O=C(O)c1cc(N=Nc2c(O)ccc3ccccc23)cc(C(=O)O)c1	-2	2	33	0	33*	30
COCCNC(=O)CSc1ccc(-c2nc3ccccc3[nH]2)cn1	-3	-2	16	11*	8	.	Tb MetRS conf=19*;Jurkat tox=2;TbMetRS FP orth=0
CN(C(=S)SCc1ccccc1)C1CCS(=O)(=O)C1 (stereo not given)	4	-2	4	-1	3	.
Cc1cc(C)c(C)c(S(=O)(=O)NCC(=O)Nc2ccc(F)cc2)c1C	0	-9	11	0	-4	.
COc1ccc(-c2oc3ccc(-c4ccc(OC)nc4)cc3c2C#CC2(O)CCCCC2)cc1	-3	9	15	-1	32*	10
